Source: ChEMBL document CHEMBL1149200, “Toxic effects of natural piperine and its derivatives on epimastigotes and amastigotes of Trypanosoma cruzi” (Bioorg Med Chem Lett, 2004)

How the values were obtained:
[1] = system: Trypanosoma cruzi; assay: In vitro growth inhibition of amastigotes of Trypanosoma cruzi; assay type: functional, organism-based
Summary of the method: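 Intracellular amastigotes, Y-strain, in in vitro infected murine peritoneal macrophages. Compounds were held as 10 mg mL-1 DMSO stocks and serially diluted in medium before use. Read-out was the reduction in intracellular amastigote number. IC50 was obtained by linear regression.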

[2] = system: Trypanosoma cruzi; assay: In vitro growth inhibition of epimastigotes of Trypanosoma cruzi; assay type: functional, organism-based
Summary of the method: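 Y-strain epimastigotes were grown in axenic culture and proliferation was measured. Compounds came from 10 mg mL-1 DMSO stocks, diluted 1:2 serially in medium to final levels of 0.76–25, each in triplicate. IC50 was derived by linear regression.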

| Compound | IC50 [1] | IC50 [2] |
| --- | --- | --- |
| O=C(/C=C/C=C/C=C/c1ccc2c(c1)OCO2)N1CCCCC1 | 7.4 µM | 10.7 µM |
| O=C(CCCCc1ccc2c(c1)OCO2)N1CCCCC1 [TETRAHYDROPIPERINE] | 11.5 µM | 19.4 µM |
| O=C(/C=C/C=C/c1ccc2c(c1)OCO2)N1CCOCC1 | 5.71 µM | 56.1 µM |
| COc1ccc(CCNC(=O)/C=C/C=C/c2ccc3c(c2)OCO3)cc1OC | – | > 65.6 µM |
| CC(C)N(C(=O)/C=C/C=C/c1ccc2c(c1)OCO2)C(C)C | 7.77 µM | 14.8 µM |
| O=C(O)/C=C/C=C/c1ccc2c(c1)OCO2 [PIPERIC ACID] | – | > 115 µM |
| O=C(Cn1ccnc1[N+](=O)[O-])NCc1ccccc1 [BENZNIDAZOLE] | 2.58 µM | – |
| O=C(/C=C/C=C/c1ccc2c(c1)OCO2)OC1CCCCC1 | – | > 83.3 µM |
| C(/C=C/c1ccc2c(c1)OCO2)=C\CN1CCCCC1 | 9.63 µM | 17.5 µM |
| CN1CCN(C(=O)/C=C/C=C/c2ccc3c(c2)OCO3)CC1 | – | > 83.3 µM |
| O=C(/C=C/c1ccc2c(c1)OCO2)N1CCCCC1 [ILEPCIMIDE] | – | > 96.5 µM |
| O=C(/C=C/c1ccc2c(c1)OCO2)N1CCOCC1 | – | > 95.8 µM |
| O=C(/C=C/C=C/c1ccc2c(c1)OCO2)NCc1ccccc1 | – | > 81.4 µM |
